# Results reported in ChEMBL document CHEMBL3352663, “Inhibition of group IVA cytosolic phospholipase A2 by thiazolyl ketones in vitro, ex vivo, and in vivo” (J Med Chem, 2014).
# The source made the active and inactive calls. The calls are words filed in the database; no cut-off is given here.
# Key:
# Mus musculus [1] = experiment: Antiinflammatory activity in DBA/1 mouse […] model assessed as reduction in articular cavity at 7.5 mg/kg, ip treatment started on day 21 after second […] measured on day 32; format: functional, organism-based; set-up: dose 7.5 mg/kg
# How it was run: (§1)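 Prophylactic collagen-induced arthritis in male DBA/1 mice. Bovine type II collagen (2 mg/mL) was emulsified 1:1 in Freund's complete adjuvant and 0.1 mL injected at the tail base on day 0, with a booster on day 21. Daily ip dosing in DMSO at 2 mL/Kg began 1 h before the booster. Arthritis index was scored through day 41. Histology groups were killed at day 32 after […] of dosing; hind paws were scored blind (0-5) for infiltration, hyperplasia and damage.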
# Mus musculus [2] = experiment: Antiinflammatory activity in DBA/1 mouse […] model assessed as reduction in peripheral tissue inflammatory cell infiltration at 7.5 mg/kg, ip treatment started on day 21 after […] measured on day 32; format: functional, organism-based; set-up: dose 7.5 mg/kg; how it was run: as §1
# Mus musculus [3] = experiment: Antiinflammatory activity in DBA/1 mouse […] assessed as reduction in capillary and synovial hyperplasia at 7.5 mg/kg, ip treatment started on day 21 after […] measured on day 32; format: functional, organism-based; set-up: dose 7.5 mg/kg; how it was run: as §1
# Mus musculus [4] = experiment: Reduction in PGE2 level in DBA/1 mouse plasma at 0.3 mg/kg, ip by EIA analysis relative to control; format: functional, organism-based; set-up: dose 0.3 mg/kg
# How it was run: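 Plasma came from collagen-induced arthritic DBA/1 mice at termination, about 5 h after the last daily ip dose. Samples were diluted 1:1000-1:6000 in EIA buffer and incubated 18 h at 4 °C in a PGE2 EIA, read at OD550. Levels are expressed relative to DMSO-vehicle arthritic mice; n=10-11 per group, ±SD.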
# Homo sapiens = organism: Homo sapiens; experiment: Inhibition of human recombinant GV sPLA2 using 400 uM Triton X-100/98.3 uM PAPC/1.7 uM 14C-labeled PAPC substrate mixedmicelles at 1 uM
# [5] = target: T1, Cytosolic phospholipase A2 (Homo sapiens) (UniProt P47712); experiment: Inhibition of human recombinant GIVA cPLA2 at 1 uM in vitro vesicle assay
# T1 sequence (whole entry): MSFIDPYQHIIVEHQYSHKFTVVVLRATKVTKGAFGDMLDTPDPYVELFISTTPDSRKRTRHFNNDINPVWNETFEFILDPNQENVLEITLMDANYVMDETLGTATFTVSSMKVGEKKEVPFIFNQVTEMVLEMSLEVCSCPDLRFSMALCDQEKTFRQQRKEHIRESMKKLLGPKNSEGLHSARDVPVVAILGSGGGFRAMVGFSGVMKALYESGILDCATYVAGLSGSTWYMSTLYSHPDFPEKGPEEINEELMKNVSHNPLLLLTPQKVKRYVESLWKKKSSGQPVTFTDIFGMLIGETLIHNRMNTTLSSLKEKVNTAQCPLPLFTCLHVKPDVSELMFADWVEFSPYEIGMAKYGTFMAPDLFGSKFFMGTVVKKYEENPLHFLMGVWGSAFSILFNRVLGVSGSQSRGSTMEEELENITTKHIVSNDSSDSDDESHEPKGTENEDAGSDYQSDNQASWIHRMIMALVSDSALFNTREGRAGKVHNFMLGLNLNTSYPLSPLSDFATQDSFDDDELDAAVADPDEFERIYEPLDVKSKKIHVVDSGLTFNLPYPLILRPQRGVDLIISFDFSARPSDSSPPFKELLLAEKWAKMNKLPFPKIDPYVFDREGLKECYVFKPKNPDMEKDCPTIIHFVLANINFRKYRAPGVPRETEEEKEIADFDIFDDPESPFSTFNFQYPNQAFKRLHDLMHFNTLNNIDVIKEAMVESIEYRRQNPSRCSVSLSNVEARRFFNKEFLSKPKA
# How it was run: (§2)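 Recombinant human GIVA cPLA2 was preincubated with 1% DMSO ± inhibitor (80 s at 37 °C, then 10 min at 25 °C). Sonicated vesicles of 1-palmitoyl-2-[14C]arachidonyl-PC (0.2 μM) were added and incubated 1 h at 37 °C. The reaction was stopped with chloroform/methanol. Single-point tests used 1 µM inhibitor; IC50 determinations used 0-3 µM.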
# [6] = target: T2, Cytosolic phospholipase A2 (Homo sapiens, UniProt P47712); experiment: Inhibition of human recombinant GIVA cPLA2 in vitro vesicle assay; how it was run: as §2
# T2 sequence (P47712 whole entry): T1 sequence (whole entry)
# SW982 [7] = experiment: Inhibition of IL-1beta-induced arachidonic acid release in human SW982 cells using [3H]AA at 10 uM by liquid scintillation counting; format: functional; conditions: for inhibition at 10 µM: SW982, 4 h
# How it was run: (§3)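 SW982 synovial sarcoma cells were serum-starved and labelled overnight with 3H-AA (0.4 µCi/mL) and 14C-OA (0.067 µCi/mL), then washed with PBS/fBSA. They were pretreated 1 h with inhibitor (10 µM single point, or 0-20 µM for IC50), then stimulated with IL-1β 10 ng/mL for 4 h. Released radioactivity was counted by scintillation relative to total incorporated label; DMSO served as vehicle; ≥3 independent experiments in triplicate.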
# SW982 [8] = experiment: Inhibition of IL-1beta-induced arachidonic acid release in human SW982 cells using [3H]AA by liquid scintillation counting; format: functional, cell-based; how it was run: as §3
# SW982 [9] = experiment: Inhibition of IL-1beta-induced oleic acid release in human SW982 cells using [3H]OA at 10 uM by liquid scintillation counting; format: functional; conditions: SW982, 4 h
# [10] = target: T1, Cytosolic phospholipase A2 (Homo sapiens); experiment: Inhibition of human recombinant GIVA cPLA2 using 400 uM Triton X-100/97 uM PAPC/1.8 uM 14C-labeled PAPC/3uM PIP2 substrate mixedmicelles at 0.091 mole fraction
# SW982 [11] = experiment: Inhibition of IL-1beta-induced oleic acid release in human SW982 cells using [3H]OA at 0 to 20 uM by liquid scintillation counting; format: functional, cell-based
# [12] = target: T1, Cytosolic phospholipase A2 (Homo sapiens); experiment: Inhibition of human recombinant GIVA cPLA2 using 400 uM Triton X-100/97 uM PAPC/1.8 uM 14C-labeled PAPC/3uM PIP2 substrate mixedmicelles
# How it was run: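 Modified Dole assay of recombinant human GIVA cPLA2. Mixed micelles contained 400 µM Triton X-100, 97 µM PAPC, 1.8 µM 14C-PAPC and 3 µM PIP2 in 100 mM HEPES pH 7.5 with 90 µM CaCl2, 2 mM DTT and 0.1 mg/mL BSA. Percent inhibition was measured at 0.091 mole fraction inhibitor. XI(50) is the mole fraction giving 50% inhibition.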
# [13] = Homo sapiens, SW982, 4 h, read-out: IC50
SMILES,inhibition (Mus musculus [1]),inhibition (Mus musculus [2]),inhibition (Mus musculus [3]),inhibition (Mus musculus [4]),inhibition (Homo sapiens),inhibition [5],IC50 [6],inhibition at 10 µM (SW982 [7]),IC50 (SW982 [8]; [13]),inhibition at 10 µM (SW982 [9]),inhibition [10],inhibition (SW982 [7]),inhibition (SW982 [11]),XI50 (mole fraction) [12],IC50 (SW982 [8]; sw982)
CN(Cc1cnc2nc(N)nc(N)c2n1)c1ccc(C(=O)N[C@@H](CCC(=O)O)C(=O)O)cc1,inactive,inactive,inactive,Active,–,–,–,–,–,–,–,–,–,–,–
O=C(COc1ccc(-c2ccccc2)cc1)c1nccs1,–,–,–,–,41%,26%,Not Active,73%,2.8 µM,25%,80%,–,–,–,–
CCCCCCCCCCCCOCC(=O)c1nc(CC(=O)OCC)cs1,–,–,–,–,55%,inactive,–,–,–,–,49%,inactive,inactive,–,–
CCCCCCCCc1ccc(OCC(=O)c2nccs2)cc1,–,–,–,–,46%,43%,–,> 90%,3.6 µM,–,> 90%,–,inactive,0.02,–
O=C(COc1ccccc1)c1nccs1,–,–,–,–,0%,26%,Not Active,12%,–,20%,40%,–,–,–,Not Active
CCCCCCCCCCCCOCC(=O)c1nc(C(=O)OCC)cs1,–,–,–,–,48%,21%,Not Active,9%,–,–,48%,–,inactive,–,Not Active
O=C(COc1ccc(F)cc1)c1nccs1,–,–,–,–,4%,7%,Not Active,–,–,25%,58%,inactive,–,–,–
CCCCCCCCc1ccc(OCC(=O)c2nc(CC(=O)OCC)cs2)cc1,–,–,–,–,50%,25%,Not Active,71%,5 µM,20%,64%,–,–,–,–
CCCCCCCCc1ccc(OCC(=O)c2nc3ccccc3s2)cc1,–,–,–,–,55%,inactive,–,71%,5.3 µM,35%,> 90%,–,–,0.06,–
